Reference: ChEMBL document CHEMBL3112527, “Quinoline-pyrimidine hybrids: synthesis, antiplasmodial activity, SAR, and mode of action studies” (J Med Chem, 2014)
≈ marks a conversion by molar mass, not a printed value. Calls of active or inactive are those of the source. The rule behind the calls is not given here.

Experiments:
[1] = system: Human alphaherpesvirus 2; assay: Antiviral activity against HSV-2 G infected in HEL cells assessed as inhibition of virus-induced cytopathicity; format: functional, organism-based; conditions: strain G
Outline: (§1)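 Confluent monolayers (HEL, Vero, HeLa or CrFK, as applicable) were inoculated with 100 CCID50 of virus, with 1 CCID50 being the dose that infects 50% of cultures. Infection ran in the presence of varying compound concentrations. Inhibition of virus-induced cytopathicity was scored against infected cultures left untreated.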

[2] = system: Human alphaherpesvirus 1; assay: Antiviral activity against HSV-1 KOS infected in HEL cells assessed as inhibition of virus-induced cytopathicity; format: functional, organism-based; outline: as §1
[3] = Solubility of the compound in octanol at pH 7.4 by HPLC analysis; format: physicochemical
[4] = n-octanol-PBS buffer distribution coefficient, log D of the compound at pH 7.4 after 24 hrs by HPLC analysis; format: physicochemical
[5] = Aqueous solubility of the compound in PBS buffer at pH 7.4 after 24 hrs by HPLC analysis; format: physicochemical; conditions: pH 7.4, 24 h
[6] = Selectivity index, ratio of CC50 for cat CRFK cells to IC50 for chloroquine-resistant asexual erythrocytic stage of Plasmodium falciparum Dd2; format: functional
Outline: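 Ratio of CRFK CC50 (μM) to Dd2 IC50 […]. CC50 is the 50% cytotoxic concentration in feline kidney CRFK cells, measured as cell viability by colorimetric formazan-based MTS assay. Dd2 IC50 is from the parasite LDH growth-inhibition assay.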

[7] = Cytotoxicity against cat CRFK cells assessed as cell viability by MTS assay; format: cell-based, Felis catus
Outline: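 CRFK cells were exposed to varying sample concentrations. Cell viability was measured with the colorimetric formazan-based MTS assay, and the 50% cytotoxic concentration (CC50) was derived from it.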

[8] = Cytotoxicity against human HeLa cells assessed as alteration of cell morphology by microscopic analysis; format: cell-based; conditions: read-out: MIC
Outline: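 Cells (Vero, HEL, MDCK or HeLa) were exposed to a range of sample concentrations. The value reported is the concentration required to cause a microscopically detectable alteration of normal cell morphology.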

[9] = system: Plasmodium falciparum; assay: Antiplasmodial activity against chloroquine-resistant asexual erythrocytic stage of Plasmodium falciparum Dd2 assessed as parasite growth inhibition by lactate dehydrogenase assay; format: functional, organism-based
Outline: (§2)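 Parasite lactate dehydrogenase assay (modified Makler method). Samples held as 20 mg/mL stocks in DMSO, diluted on test day. Full dose-response: starting at 10 μg/mL, 2-fold serial dilution in complete medium over 10 concentrations down to 0.02 μg/mL. Chloroquine, artesunate and MMV390048 served as references. IC50 from nonlinear dose-response curve fitting; mean of three independent experiments.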

[10] = system: Plasmodium falciparum; assay: Antiplasmodial activity against chloroquine-sensitive asexual erythrocytic stage of Plasmodium falciparum D10 assessed as parasite growth inhibition by lactate dehydrogenase assay; format: functional, organism-based; outline: as §2
[11] = system: Felid alphaherpesvirus 1; assay: Antiviral activity against Feline herpesvirus infected in cat CRFK cells assessed as inhibition of virus-induced cytopathicity; format: functional, organism-based; outline: as §1
[12] = system: Feline coronavirus; assay: Antiviral activity against Feline coronavirus infected in cat CRFK cells assessed as inhibition of virus-induced cytopathicity; format: functional, organism-based; outline: as §1
[13] = system: Human alphaherpesvirus 3; assay: Antiviral activity against Varicella-zoster virus infected in HEL cells assessed as inhibition of virus-induced cytopathicity; format: functional, organism-based
[14] = system: Human betaherpesvirus 5; assay: Antiviral activity against Cytomegalovirus Davis infected in HEL cells assessed as inhibition of virus-induced cytopathicity; format: functional, organism-based
[15] = system: Human betaherpesvirus 5; assay: Antiviral activity against Cytomegalovirus AD169 infected in HEL cells assessed as inhibition of virus-induced cytopathicity; format: functional, organism-based
[16] = system: Respiratory syncytial virus; assay: Antiviral activity against Respiratory syncytial virus infected in human HeLa cells assessed as inhibition of virus-induced cytopathicity; format: functional, organism-based; outline: as §1
[17] = system: Coxsackievirus B4; assay: Antiviral activity against Coxsackievirus B4 infected in human HeLa cells assessed as inhibition of virus-induced cytopathicity; format: functional, organism-based; outline: as §1
[18] = system: Influenza A virus H3N2; assay: Antiviral activity against Influenza A virus H3N2 infected in MDCK cells assessed as inhibition of virus-induced cytopathicity; format: functional, organism-based
Outline: (§3)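 Confluent monolayers in 96-well plates were inoculated with 100 CCID50 of virus in the presence of varying concentrations of compound. Read-out was inhibition of virus-induced cytopathicity, compared with untreated infected cultures. Cytotoxicity was judged microscopically or by MTT viability staining.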

[19] = system: Vesicular stomatitis virus; assay: Antiviral activity against Vesicular stomatitis virus infected in human HeLa cells assessed as inhibition of virus-induced cytopathicity; format: functional, organism-based; outline: as §3
[20] = system: Influenza A virus; assay: Antiviral activity against influenza A virus H1N1 infected in MDCK cells assessed as inhibition of virus-induced cytopathicity; format: functional, organism-based; outline: as §3
[21] = system: Punta Toro virus; assay: Antiviral activity against Punta Toro virus infected in African green monkey Vero cells assessed as inhibition of virus-induced cytopathicity; format: functional, organism-based; outline: as §1
[22] = system: Coxsackievirus B4; assay: Antiviral activity against Coxsackievirus B4 infected in African green monkey Vero cells assessed as inhibition of virus-induced cytopathicity; format: functional, organism-based; outline: as §1
[23] = system: Sindbis virus; assay: Antiviral activity against Sindbis virus infected in African green monkey Vero cells assessed as inhibition of virus-induced cytopathicity; format: functional, organism-based
[24] = system: Mammalian orthoreovirus 1; assay: Antiviral activity against Reovirus 1 infected in African green monkey Vero cells assessed as inhibition of virus-induced cytopathicity; format: functional, organism-based; outline: as §1
[25] = system: Human respirovirus 3; assay: Antiviral activity against parainfluenza virus 3 infected in African green monkey Vero cells assessed as inhibition of virus-induced cytopathicity; format: functional, organism-based; outline: as §1
[26] = system: Human alphaherpesvirus 1; assay: Antiviral activity against thymidine kinase-negative acyclovir-resistant HSV-1 KOS infected in HEL cells assessed as inhibition of virus-induced cytopathicity; format: functional, organism-based; outline: as §3
[27] = system: Vesicular stomatitis virus; assay: Antiviral activity against Vesicular stomatitis virus infected in HEL cells assessed as inhibition of virus-induced cytopathicity; format: functional, organism-based; outline: as §3
[28] = system: Vaccinia virus; assay: Antiviral activity against Vaccinia virus infected in HEL cells assessed as inhibition of virus-induced cytopathicity; format: functional, organism-based; conditions: Orthopoxvirus vaccinia; outline: as §3

SMILES	inhibition [1]	inhibition [2]	solubility [3] [µM]	logD at 24 h [4]	solubility [5] [µM]	CC50 [7] [µM]	MCC [8] [µM]	IC50 [10] [nM]	inhibition [11]	inhibition [12]	inhibition [13]	inhibition [14]	inhibition [15]	inhibition [16]	inhibition [17]	inhibition [18]	inhibition [19]	inhibition [20]	inhibition [21]	inhibition [22]	further results
Clc1ccc2c(NCCCNc3ccnc(N4CCOCC4)n3)ccnc2c1	inactive	inactive	1.27 (≈ 0.507 µg/mL)	0.363	0.55 (≈ 0.219 µg/mL)	> 100	100	70	inactive	inactive	inactive	inactive	inactive	inactive	inactive	inactive	inactive	inactive	inactive	inactive	Ratio CC50/IC50 [6]: >247; IC50 [9]: 404 nM; inhibition [23]: inactive; inhibition [24]: inactive; inhibition [25]: inactive; inhibition [26]: inactive; inhibition [27]: inactive; inhibition [28]: inactive
Clc1ccc2c(NCCNc3ccnc(Cl)n3)ccnc2c1	inactive	inactive	2.09 (≈ 0.698 µg/mL)	0.489	0.68 (≈ 0.227 µg/mL)	> 100	4	1430	inactive	inactive	inactive	inactive	inactive	inactive	inactive	inactive	inactive	inactive	inactive	inactive	inhibition [23]: inactive; inhibition [24]: inactive; inhibition [25]: inactive; inhibition [26]: inactive; inhibition [27]: inactive; inhibition [28]: inactive
Clc1ccc2c(NCCCCCCCCCCCCNc3nccc(Cl)n3)ccnc2c1	inactive	inactive	19.4 (≈ 9.2 µg/mL)	2.59	0.05 (≈ 0.0237 µg/mL)	19	20	4310	inactive	inactive	inactive	inactive	inactive	inactive	inactive	inactive	inactive	inactive	inactive	inactive	inhibition [23]: inactive; inhibition [24]: inactive; inhibition [25]: inactive; inhibition [26]: inactive; inhibition [27]: inactive; inhibition [28]: inactive
Clc1ccc2c(NCCCCCCCCNc3nccc(Cl)n3)ccnc2c1	inactive	inactive	2.91 (≈ 1.22 µg/mL)	1.51	0.09 (≈ 0.0377 µg/mL)	10	20	1060	inactive	inactive	inactive	inactive	inactive	inactive	inactive	inactive	inactive	inactive	inactive	inactive	inhibition [23]: inactive; inhibition [24]: inactive; inhibition [25]: inactive; inhibition [26]: inactive; inhibition [27]: inactive; inhibition [28]: inactive
C[C@H]1[C@H](OC(=O)CCC(=O)O)O[C@@H]2O[C@@]3(C)CC[C@H]4[C@H](C)CC[C@@H]1[C@@]24OO3 [ARTESUNATE]								6.3													
Clc1ccc2c(NCCCCCCCCCCNc3nccc(Cl)n3)ccnc2c1	inactive	inactive	6.82 (≈ 3.04 µg/mL)	1.99	0.07 (≈ 0.0312 µg/mL)	4.4	4	3340	inactive	inactive	inactive	inactive	inactive	inactive	inactive	inactive	inactive	inactive	inactive	inactive	inhibition [23]: inactive; inhibition [24]: inactive; inhibition [25]: inactive; inhibition [26]: inactive; inhibition [27]: inactive; inhibition [28]: inactive
CS(=O)(=O)c1ccc(-c2cnc(N)c(-c3ccc(C(F)(F)F)nc3)c2)cc1 [MMV-048]								9.01													
Clc1ccc2c(NCCCCCCCNc3nccc(Cl)n3)ccnc2c1	inactive	inactive	1.92 (≈ 0.776 µg/mL)	1.16	0.13 (≈ 0.0526 µg/mL)	> 100	4	383	inactive	inactive	inactive	inactive	inactive	inactive	inactive	inactive	inactive	inactive	inactive	inactive	inhibition [23]: inactive; inhibition [24]: inactive; inhibition [25]: inactive; inhibition [26]: inactive; inhibition [27]: inactive; inhibition [28]: inactive
Clc1ccnc(N2CCOCC2)n1	inactive	inactive	12.1 (≈ 2.42 µg/mL)	0.13	9 (≈ 1.8 µg/mL)	> 100	> 100	15000	inactive	inactive	inactive	inactive	inactive	inactive	inactive	inactive	inactive	inactive	inactive	inactive	inhibition [23]: inactive; inhibition [24]: inactive; inhibition [25]: inactive; inhibition [26]: inactive; inhibition [27]: inactive; inhibition [28]: inactive
